Hits are enriched below; roughly 9% of the tested compounds scored in any of these assays.
M1 agonist – M1 muscarinic receptor agonism. CHO-M1 cells, Fluo-4 calcium fluorescence, agonist mode; active compounds read high. actives 3% (n = 64,000). B-score at 10 µM;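 active = fluorescence rise, raw or as B-score row- and column-corrected plate score, outside the 99.7% band of its plate's samples, either direction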
D1 mod – allosteric modulators of human D1 dopamine receptor; HEK293 D1, CRE-luciferase, dopamine EC30 potentiation; actives deviate in either direction; B-score at 10 µM; actives 5.9% (n = 58,000);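 active = luminescence count or its row- and column-corrected plate score outside the 99.7% band of the plate's sample wells, on either side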
Target sequence (P21728 whole entry, looked up): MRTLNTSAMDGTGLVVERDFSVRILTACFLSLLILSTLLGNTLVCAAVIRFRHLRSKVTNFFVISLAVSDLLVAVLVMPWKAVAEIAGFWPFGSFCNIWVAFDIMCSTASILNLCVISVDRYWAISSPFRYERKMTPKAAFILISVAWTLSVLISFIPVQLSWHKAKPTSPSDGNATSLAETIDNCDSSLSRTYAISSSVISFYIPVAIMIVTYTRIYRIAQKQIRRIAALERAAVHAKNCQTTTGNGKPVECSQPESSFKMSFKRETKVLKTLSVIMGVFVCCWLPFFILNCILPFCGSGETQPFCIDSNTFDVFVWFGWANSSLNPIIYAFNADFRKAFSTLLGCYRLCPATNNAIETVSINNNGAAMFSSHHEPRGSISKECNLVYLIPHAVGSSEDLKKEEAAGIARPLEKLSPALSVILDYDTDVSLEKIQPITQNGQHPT
AP ELISA ortho – alternative pathway complement inhibition, orthogonal assay. Human serum alternative complement pathway, LPS-coated ELISA, C3 deposition; tested in compound mixtures. inhibition, % at 5 µM. actives 0.08% (n = 62,000);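 active = inhibition above 30% in each of the two pooled mixtures holding the compound, so the lower value exceeds 30%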;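 note: 0% = serum in Mg-EGTA without compound and 100% = EDTA serum blank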
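Medium: diluted human serum in Mg2+-EGTA GVB++. Assay system: human serum complement alternative pathway, C3 deposition onto LPS. Also added: Plate-bound LPS. Technique: Anti-C3 ELISA, OD 450 nm. Measure: percent inhibition. Incubation: 1 h at 37 °C. Dosing: 5 µM each compound, pools of ten, 50 µM per pool.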
M1 antag – antagonists of rat M1 muscarinic receptor. P08482. actives 3.4% (n = 64,000). B-score at 10 µM. AID 628. CHO-M1 cells, Fluo-4 calcium, ACh EC80 antagonist mode; active compounds read low;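 active = calcium fluorescence response, raw or row-and-column corrected B-score, differing from the plate sample mean either way at a set confidence level, mostly lower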
mHtt clearance – compounds clearing mutant huntingtin protein. actives 0.42% (n = 47,000). AID 853. HeLa Exon1htt(103Q)mCFP, aggregate imaging; zero = plate's median compound well. inhibition, % at 1.5 µM;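 active = inhibition of aggregate fluorescence above about 70%, also judged a hit by eye on the cell image, limit read from the data, passing the limit was not always enough; inconclusive = no rule stated for this call; inactive = not judged a hit on image review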;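 note: cells exposed to compound for three days before fixation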
M1 agonist conf – rat M1 muscarinic agonism, confirmation. shares compounds with M1 agonist. CHO-M1 cells, Fluo-4 calcium fluorescence, agonist mode; actives lie on both sides. fluorescence change (max-min) at 10 µM. actives 19% (n = 1,700). AID 1488;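 active = fluorescence change differs from the solvent-only DMSO control mean at a set confidence level in both duplicate runs; inconclusive = differs from solvent-only control mean in just one of two runs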;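 note: an EC20 dose of acetylcholine follows compound addition during the same imaging run; raw fluorescence intensity difference in instrument units with no normalization to controls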
M4 ag counter – rat M4 muscarinic agonism, M1 counter-screen. shares compounds with M1 agonist. CHO M4/Gqi5 cells, Fluo-4 calcium fluorescence, agonist mode; actives lie on both sides. fluorescence change (max-min) at 10 µM. actives 9% (n = 1,700). AID 1741;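 active = fluorescence change differing from the plate's solvent-only control wells at 99.7% confidence in both duplicates, whether higher or lower; inconclusive = differs from solvent controls in only one of two duplicates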
Starred values were filed as active, the others as inactive.

What do the screens show for `Cc1ccc(-n2c(CNc3ccc(F)cc3)nnc2SCC(N)=O)cc1`?
mHtt clearance: -38

Results for C/C(Cl)=C/Cn1c(SCCN2CCOCC2)nc2c1c(=O)[nH]c(=O)n2C ?
M1 agonist: -0.13; D1 mod: 1.1; AP ELISA ortho: -12; M1 antag: -0.48; mHtt clearance: 35

What do the screens show for `CCCCCCOC(=O)C(C#N)c1nc2ccccc2nc1N1CCN(CC)CC1` (centres undefined)?
M1 agonist: 4.1*; D1 mod: -4.1*; AP ELISA ortho: 2; M1 antag: -1.1; mHtt clearance: -16; M1 agonist conf: -0.77; M4 ag counter: -7.2

Results for CC(C)C(NC(=O)C1CCCCC1)C(=O)Nc1ccccn1 (centres undefined) ?
M1 agonist: -0.76; D1 mod: 0.56; AP ELISA ortho: 12; M1 antag: 0.099

Results for CN(C)C(=O)c1c2c(nc3ccccc13)-c1ccccc1CC2 ?
mHtt clearance: -59

How did COc1ccc(C2=CC(c3c(C)nn(-c4ccccc4)c3Cl)n3nnnc3N2)cc1OC (centres undefined) do in these assays?
M1 agonist: 5.5*; D1 mod: 2; AP ELISA ortho: 7; M1 antag: 1.8; M1 agonist conf: 38; M4 ag counter: 8.5

Results for CN1CCN(c2ccccc2NC(=O)COc2ccc(Br)cc2)CC1 ?
mHtt clearance: 40

What do the screens show for `O=C(Nn1c(-c2ccccc2)nc2ccccc2c1=O)C1CCC1`?
M1 agonist: -0.18; D1 mod: -0.14; AP ELISA ortho: 27; M1 antag: 0.091; mHtt clearance: -78

How did O=C(NCc1nnc(SCC(=O)N2CCCC2)o1)c1ccccc1F do in these assays?
M1 agonist: -0.5; D1 mod: -0.47; AP ELISA ortho: 18; M1 antag: -1.1

How did CC(C)C(c1nnnn1Cc1ccccc1)N(Cc1ccco1)Cc1cccs1 (centres undefined) do in these assays?
M1 agonist: 13*; D1 mod: 0.87; AP ELISA ortho: 12; M1 antag: -1.2; M1 agonist conf: -11; M4 ag counter: -14

Results for CCOc1ccc(NC(=O)Nc2ccc3nccnc3c2)cc1 ?
M1 agonist: 9.6*; D1 mod: -0.64; AP ELISA ortho: -1; M1 antag: -0.85; mHtt clearance: 8; M1 agonist conf: -7.6; M4 ag counter: -49

Results for Cc1cc(N2CCN(c3ccccc3)CC2)nc(-n2nc(C)cc2C)n1 ?
M1 agonist: 1.6; D1 mod: -2.6; AP ELISA ortho: 1; M1 antag: -0.01

How did c1cncc(-c2nnc3sc(C4CCCCC4)nn23)c1 do in these assays?
M1 agonist: 0.73; M1 antag: 0.82; mHtt clearance: -6

How did CC1CCCCN1S(=O)(=O)c1ccc(C(=O)Nc2nnc(-c3ccccc3Cl)o2)cc1 (centres undefined) do in these assays?
M1 agonist: -2.5*; D1 mod: 2.5; AP ELISA ortho: 2; M1 antag: 0.015; M1 agonist conf: inconclusive; M4 ag counter: -45

What do the screens show for `Cc1ccc(S(=O)(=O)N2CCN(C(=O)c3cc(=O)[nH]c4ccccc34)CC2)c(C)c1`?
M1 agonist: 4.7*; D1 mod: 1.8; AP ELISA ortho: -2; M1 antag: -0.01; M1 agonist conf: -28; M4 ag counter: -50

What do the screens show for `CN(C)c1ccc(NC(=O)c2sc(SCC(=O)Nc3nccs3)nc2N)cc1`?
M1 agonist: 7.1*; M1 antag: -0.92; M1 agonist conf: -27; M4 ag counter: inconclusive

Results for CCN1CCN(C(=O)c2ccc3c(=O)n(C4CCCC4)c(=S)[nH]c3c2)CC1 ?
M1 agonist: 1.4*; D1 mod: 0.81; AP ELISA ortho: -16; M1 antag: -0.42; mHtt clearance: -4; M1 agonist conf: -1; M4 ag counter: -27

How did COc1cccc(N2CCN(c3ncnc4c3cnn4-c3ccc(C)cc3C)CC2)c1 do in these assays?
M1 agonist: 9.7*; D1 mod: -7.4*; AP ELISA ortho: 14; M1 antag: -1.2; mHtt clearance: 64; M1 agonist conf: -12; M4 ag counter: -31

Results for CCN(CC)S(=O)(=O)c1cccc(-c2nnc(SCCOc3ccccc3C)o2)c1 ?
M1 agonist: 5.6*; AP ELISA ortho: 14; M1 antag: -1.2; M1 agonist conf: 18; M4 ag counter: inconclusive

What do the screens show for `COc1ccc(CNn2c(C)nc3ccccc3c2=O)cc1`?
M1 agonist: 5.6*; AP ELISA ortho: 15; M1 antag: -0.51; mHtt clearance: 12; M1 agonist conf: -8.3; M4 ag counter: -17

What do the screens show for `CN1CC=C2C(C#N)=C(N)C(C#N)(C#N)C(Cc3ccccc3)C2C1` (centres undefined)?
M1 agonist: 30*; D1 mod: -0.7; AP ELISA ortho: -2; M1 antag: -0.7; mHtt clearance: -129; M1 agonist conf: 98*; M4 ag counter: 63

Results for Cc1nc2ccccc2c2oc(C(=O)NCc3ccc4c(c3)OCO4)cc12 ?
M1 agonist: 2.6*; D1 mod: -2.2; AP ELISA ortho: 23; M1 antag: -2*; M1 agonist conf: -8.3; M4 ag counter: -35

How did CCN=C(NCC)SC1CC(=O)N(c2cccc(OCC)c2)C1=O (centres undefined) do in these assays?
M1 agonist: 14*; D1 mod: -0.91; AP ELISA ortho: 22; M1 antag: -2.6*; mHtt clearance: -28; M1 agonist conf: -3.6; M4 ag counter: -22

How did CCCNC(=O)Cc1c(O)c2ccccc2[nH]c1=O do in these assays?
mHtt clearance: 47

What do the screens show for `COc1ccc(C(=O)Cn2nnc(-c3ccccc3NC(=O)c3ccco3)n2)cc1`?
M1 agonist: -0.0024; D1 mod: 0; AP ELISA ortho: 6; M1 antag: 0.59; mHtt clearance: 20

What do the screens show for `O=S(=O)(c1cccc2nsnc12)N1CCc2ccccc21`?
M1 agonist: -0.25; D1 mod: 0; AP ELISA ortho: 2; M1 antag: -0.018

What do the screens show for `O=C(CSCC(=O)N1CCCCC1)Nc1nc(-c2ccc(Cl)s2)cs1`?
M1 agonist: 4.8*; AP ELISA ortho: 14; M1 antag: -0.59; mHtt clearance: 17; M1 agonist conf: inconclusive; M4 ag counter: -30

What do the screens show for `O=C(CSc1nc2[nH]ncc2c(=O)n1-c1ccccc1)c1ccc2c(c1)OCCO2`?
M1 agonist: 7.2*; D1 mod: -2; AP ELISA ortho: 4; M1 antag: -0.46; mHtt clearance: 42; M1 agonist conf: inconclusive; M4 ag counter: -35

Results for O=C1CCC(=O)N1CNc1ccc(Oc2ccccc2)cc1 ?
M1 agonist: -3.2*; D1 mod: 0.028; AP ELISA ortho: -9; M1 antag: 0.48; mHtt clearance: -73; M1 agonist conf: inconclusive; M4 ag counter: -52

Compound activity as filed in PubChem BioAssay.
